Hits are enriched below; roughly 2.3% of the tested compounds scored in any of these assays.
pPAFAH inh = pPAFAH enzyme inhibitors, primary screen, biochemical, fluorescence polarization, human; Platelet-activating factor acetylhydrolase (Homo sapiens), Q13093; recombinant pPAFAH, FP-rhodamine probe fluorescence polarization; inhibition, % at 3.39 µM; 1.5% of 330,000 active; AID 463082, 2010;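 active means inhibition above the mean inhibition across the screen plus 3 SD, cut at about 25% in these data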;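 further: inhibitors block binding of the rhodamine activity-based probe so polarization drops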
HTRA1 inh = HTRA1 serine protease inhibitors, primary screen, biochemical, fluorescence polarization, HTS; AID 504803, 2011; recombinant HTRA1, FP-rhodamine activity-based probe; 0.5% of 340,000 active; inhibition, % at 5.96 µM; Q92743; in the data active means inhibition above about 36%
SIAE inh = human SIAE inhibitors, primary screen, biochemical, fluorescence polarization, FP-Rh probe, 1536-well HTS | inhibition, % at 9.66 µM | 0.69% of 370,000 active | AID 1053197, 2014 | Sialate O-acetylesterase (Homo sapiens), Q9HAT2 | SIAE FP-Rh probe binding;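 active means inhibition above a cutoff: mean of compounds within the control limits plus 3 SD of those, cut at about 17% in these data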
Target sequence (Q9HAT2 whole entry, looked up): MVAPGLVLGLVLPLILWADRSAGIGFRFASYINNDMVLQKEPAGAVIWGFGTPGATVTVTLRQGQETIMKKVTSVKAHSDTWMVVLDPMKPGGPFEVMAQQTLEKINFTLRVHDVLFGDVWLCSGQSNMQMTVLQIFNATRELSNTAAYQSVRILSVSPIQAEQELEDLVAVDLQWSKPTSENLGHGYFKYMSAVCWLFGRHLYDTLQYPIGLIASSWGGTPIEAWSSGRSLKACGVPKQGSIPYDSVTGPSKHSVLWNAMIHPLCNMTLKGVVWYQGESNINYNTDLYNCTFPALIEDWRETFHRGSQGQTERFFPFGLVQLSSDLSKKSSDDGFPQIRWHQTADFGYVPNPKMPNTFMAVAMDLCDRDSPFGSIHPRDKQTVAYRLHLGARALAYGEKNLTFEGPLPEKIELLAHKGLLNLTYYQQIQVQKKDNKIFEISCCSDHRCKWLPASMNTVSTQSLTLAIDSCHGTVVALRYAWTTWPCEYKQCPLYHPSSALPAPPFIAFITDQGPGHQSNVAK
mABHD4 FP = ABHD4 inhibitors, primary screen, biochemical, fluorescence polarization, mouse; (Lyso)-N-acylphosphatidylethanolamine lipase (Mus musculus), Q8VD66; inhibition, % at 8.92 µM; purified mABHD4, FP-Rh probe fluorescence polarization; 0.54% of 370,000 active;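 active means inhibition exceeding the mean over every tested compound plus 3 SD, cut at about 30% in these data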
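Doses – 8.92 µM, single dose · Material – wild-type mouse ABHD4 protein · Replication – single well per compound (singlicate) · Measure – percent inhibition of probe binding, normalized to plate controls · Schedule – 45 min compound pre-incubation plus 60 min probe step, 25 °C · Detection – fluorescence polarization with parallel and perpendicular emission, 525/598 nm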
TCR CD3 inh = inhibitors of human TCR-CD3 interaction, primary screen, biochemical, fluorescence, TAMRA-labeled TCR probe; inhibition, % at 9.4 µM; 0.37% of 360,000 active; AID 651800, 2012;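 further: recombinant mutant TCR 2C K166C tagged with TAMRA read by polarization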
BSA TAMRA ctr = compounds interfering with TAMRA-BSA probe, counter-screen for TCR-CD3 interaction inhibitor project, biochemical, fluorescence, TAMRA-labeled BSA; AID 652035, 2013; shares compounds with TCR CD3 inh; TAMRA-labeled BSA probe fluorescence counterscreen; 10% of 1,200 active; inhibition, % at 9.4 µM; in the data active means inhibition above about 23%
TCR-CD3 inh conf = TCR-CD3 interaction inhibitors, retest, confirmation, biochemical, fluorescence, TAMRA-labeled TCR probe. AID 652036, 2013. 48% of 1,200 active. inhibition, % at 9.4 µM. TAMRA-labeled TCR probe fluorescence binding assay. shares compounds with TCR CD3 inh
Numbers stand for hits; – = inactive; · = no result given. Unless noted, no stated cut-off is given here; in the data, active means inhibition above about 19%; inactive means the rest.

SMILES | pPAFAH inh | HTRA1 inh | SIAE inh | mABHD4 FP | TCR CD3 inh | BSA TAMRA ctr | TCR-CD3 inh conf
O=C(NNc1nc2c(F)cccc2s1)c1ccc(F)cc1 | – | – | – | – | – | · | ·
CS(=O)(=O)Nc1ccc(-c2n[nH]c(=S)n2-c2ccccc2)cc1 | – | – | – | – | 37 | – | –
N#CCC(=O)Nc1ccc(C(=O)OCC(=O)Nc2cccc3ccccc23)cc1 | · | – | – | – | – | · | ·
COc1ccc(-c2csc(N3CCN(C(=O)c4ccco4)CC3)n2)cc1 | – | – | – | – | – | · | ·
Cc1cccc(C)c1-n1nnnc1C1(C)Cn2nccc2C(=O)N1Cc1ccc(F)cc1 (stereo not drawn) | · | · | – | – | · | · | ·
Cc1nc2ccc(C(=O)Nc3ccc4c(c3)OCC(=O)N4)cn2c1N(C)C(=O)CCc1ccccc1 | · | · | – | – | – | · | ·
C#CCNC(=O)C[C@H]1C[C@@]2(C(=O)OC)C(=C[C@H](C3CCCC3)O[C@@H]2C)N(CCCCCCCC)C1=O | · | · | – | – | – | · | ·
CS(=O)(=O)c1ccc(Cl)c(NC(=O)c2cccc(Br)c2)c1 | – | – | – | – | – | · | ·
Cc1cccc(/C=N\NC(=O)c2ccc(Cl)cc2)c1O | – | – | – | – | 34.4 | – | 21.9
c1ccn(-c2ccc(-c3noc(CCc4ccncc4)n3)cc2)c1 | · | · | – | – | · | · | ·
Clc1cc(Cl)cc(CNC2CCC23CCC(c2ccccc2)CC3)c1 (stereo not drawn) | · | · | – | – | · | · | ·
CN(C)c1ccc(NC(=O)Nc2ccc3c(c2)c(=O)n(C)n3Cc2ccccc2)cc1 | · | · | – | – | – | · | ·
CN(C)CCOc1ccc(C(C)(C)c2ccccc2)cc1 | – | – | – | – | – | · | ·
Cc1cccc(OCC(=O)NCC(=O)N/N=C/c2cc(Br)cc(Br)c2O)c1 | – | – | – | – | 51 | – | 41
CC(C)(C)C(=O)Nc1ccc(C(=O)N/N=C/c2ccccc2OC(=O)c2ccc(Cl)cc2)cc1 | – | – | – | – | 26 | 25 | 43
COc1ccc(NS(=O)(=O)c2cccc(C(=O)Nc3cccc(C(=O)O)c3)c2)cc1 | – | – | – | – | – | · | ·
CCOc1cc(/C=N\NC(=O)c2ccc(NC(=O)C(C)(C)C)cc2)ccc1OC(=O)c1cccc(C)c1 | – | – | – | – | 62 | 36 | 82
Cc1nn(-c2ccccc2)nc1C(=O)Nc1ccccc1C(=O)NCC1CC1 | · | · | – | – | – | · | ·
COc1cc(Br)cc2cc(C(=O)N3CCN(C(=O)c4ccco4)CC3)c(=O)oc12 | – | – | – | – | 20 | – | 19
CC(=O)OCCCN1CCC2(CCC(c3ccccc3)CC2)C1=O (stereo not drawn) | · | · | – | – | · | · | ·
Cc1nn(-c2ccccc2)c(Cl)c1C(=O)NCC(C)c1ccccc1 (stereo not drawn) | – | – | – | – | 130 | – | –
O=C(NCCc1cccc(Cl)c1)c1ccc(Cl)c([N+](=O)[O-])c1 | – | – | – | – | 30.4 | – | –
O=C(CN(c1cccc(Br)c1)S(=O)(=O)c1ccccc1)N/N=C/c1cc([N+](=O)[O-])ccc1O | 25 | · | – | – | 30 | – | 28
S=c1[nH]nc(-c2cccnc2)n1/N=C/C=C/c1ccco1 | – | – | – | – | – | · | ·
CCN(CC)C(=O)CC[C@@H]1CC[C@]2(CCCN(C(=O)C(C)(C)C)C2)O1 | · | · | – | – | · | · | ·
CCCSc1nnc(NC(=O)CSc2sc3c(O)cc(=O)[nH]c3c2C#N)s1 | 42.8 | – | – | – | 30.8 | – | –
COC1(OC)C(/C=C/c2ccc(Cl)cc2)C(C#N)(C#N)C1(OC)OC (stereo not drawn) | – | – | – | – | 21 | – | –
OC[C@@H]1CN(Cc2cccs2)C[C@H](n2cnc3c(NCc4ccc(F)cc4)ncnc32)O1 | · | · | – | – | – | · | ·
CC1(C)CC(=O)C2=C(C1)NC1=C(C(=O)c3ccccc31)C2c1cccnc1 (stereo not drawn) | – | – | – | – | – | · | ·

Source: PubChem
